Columns and labels:
[1] = target: T1, Beta-3 adrenergic receptor (Homo sapiens, UniProt P13945); assay: Intrinsic activity against human beta-3 adrenergic receptor IA) as a percentage of maximal stimulation with isoproterenol; format: functional
How it was run: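 In CHO cells expressing low-density human β3-AR (13,000 receptors/cell), cAMP accumulation was measured. Intrinsic activity is expressed as a percentage of the maximal stimulation produced by isoproterenol.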
Target sequence in this assay (P13945 whole entry, looked up): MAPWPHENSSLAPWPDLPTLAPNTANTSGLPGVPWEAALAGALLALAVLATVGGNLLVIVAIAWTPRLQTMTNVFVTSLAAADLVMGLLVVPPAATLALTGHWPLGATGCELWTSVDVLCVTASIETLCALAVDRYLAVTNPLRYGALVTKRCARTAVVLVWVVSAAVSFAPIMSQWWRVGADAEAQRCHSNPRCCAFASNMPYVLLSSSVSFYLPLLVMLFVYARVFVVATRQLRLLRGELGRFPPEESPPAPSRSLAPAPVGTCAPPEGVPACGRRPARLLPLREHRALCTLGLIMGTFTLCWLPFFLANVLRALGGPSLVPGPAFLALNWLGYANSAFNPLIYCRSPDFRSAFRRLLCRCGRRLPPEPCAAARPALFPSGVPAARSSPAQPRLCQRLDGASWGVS

[2] = target: T2, Beta-2 adrenergic receptor (Homo sapiens, UniProt P07550); assay: Agonistic activity was assessed by measuring cAMP accumulation in CHO cells expressing human beta-2 adrenergic receptor; format: functional, cell-based
[3] = target: T1, Beta-3 adrenergic receptor; assay: Agonistic activity was assessed by measuring cAMP accumulation in CHO cells expressing human beta-3 adrenergic receptor; format: functional, cell-based
Target sequence in this assay (P13945 whole entry): as the sequence (P13945 whole entry, looked up) above

[4] = target: Beta-1 adrenergic receptor (Homo sapiens, UniProt P08588); assay: Agonistic activity was assessed by measuring cAMP accumulation in CHO cells expressing human beta-1 adrenergic receptor; format: functional, cell-based
Caco-2 [5] = assay: Permeability of compounds was determined in Caco-2 cell monolayer permeability assay; (moderate); format: functional, cell-based; details: Homo sapiens
Caco-2 [6] = assay: Permeability of compounds was determined in Caco-2 cell monolayer permeability assay; (high); format: functional, cell-based; details: Homo sapiens
[7] = target: T2, Beta-2 adrenergic receptor; assay: Effective concentration against human beta-2 adrenergic receptor; format: functional

Chain of Beta-1 adrenergic receptor (P08588 whole entry): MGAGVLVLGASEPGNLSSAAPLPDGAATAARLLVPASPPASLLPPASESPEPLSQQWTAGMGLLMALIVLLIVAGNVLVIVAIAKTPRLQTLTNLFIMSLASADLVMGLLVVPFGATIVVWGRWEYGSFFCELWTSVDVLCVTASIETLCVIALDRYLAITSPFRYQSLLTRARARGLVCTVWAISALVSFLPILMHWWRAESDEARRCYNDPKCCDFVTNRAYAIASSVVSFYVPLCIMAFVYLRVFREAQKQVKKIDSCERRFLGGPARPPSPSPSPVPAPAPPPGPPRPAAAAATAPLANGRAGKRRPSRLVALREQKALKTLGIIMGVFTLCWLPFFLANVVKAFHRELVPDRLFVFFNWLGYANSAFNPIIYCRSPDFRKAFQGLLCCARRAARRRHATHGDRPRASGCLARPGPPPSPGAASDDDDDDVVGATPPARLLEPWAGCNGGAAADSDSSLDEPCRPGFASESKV
T2 sequence (P07550 whole entry): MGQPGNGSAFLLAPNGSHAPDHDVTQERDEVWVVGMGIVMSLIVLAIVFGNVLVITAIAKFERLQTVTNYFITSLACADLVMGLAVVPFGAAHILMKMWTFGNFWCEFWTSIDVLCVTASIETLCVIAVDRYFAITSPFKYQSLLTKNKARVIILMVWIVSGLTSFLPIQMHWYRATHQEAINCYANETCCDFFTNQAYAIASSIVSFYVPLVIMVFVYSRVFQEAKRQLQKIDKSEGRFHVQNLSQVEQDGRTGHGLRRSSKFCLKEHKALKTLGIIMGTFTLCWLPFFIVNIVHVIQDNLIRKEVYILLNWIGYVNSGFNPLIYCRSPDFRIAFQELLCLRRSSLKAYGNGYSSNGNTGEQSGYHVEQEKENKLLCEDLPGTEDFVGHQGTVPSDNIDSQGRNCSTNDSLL

Structure (SMILES)	IA50 [1] [%]	EC50 [2] [nM]	EC50 [3] [nM]	EC50 [4] [nM]	Permeability (Papp* 10E6 cm/s) (Caco-2 [5])	Permeability (Papp* 10E6 cm/s) (Caco-2 [6])	EC50 [7] [nM]
C[C@H](Cc1c[nH]c2c(OS(C)(=O)=O)cccc12)NC[C@H](O)c1cccc(NC/C=C/c2ccccc2)c1	97	13	1				
C/C=C/CNc1cccc([C@@H](O)CN[C@H](C)Cc2c[nH]c3c(OS(C)(=O)=O)cccc23)c1	102	10	1.2	170			
C[C@H](Cc1c[nH]c2c(OS(C)(=O)=O)cccc12)NC[C@H](O)c1cccc(NC(=O)c2ccccc2)c1	96	69	160	120	0.9		
C[C@H](Cc1c[nH]c2c(OS(C)(=O)=O)cccc12)NC[C@H](O)c1cccc(NCc2ccccc2)c1	87	16	11			9	
C[C@H](Cc1c[nH]c2c(OS(C)(=O)=O)cccc12)NC[C@H](O)c1cccc(OCc2ccccc2)c1	90	46	15			6.7	
CC(C)=CCNc1cccc([C@@H](O)CN[C@H](C)Cc2c[nH]c3c(OS(C)(=O)=O)cccc23)c1	79	36	36	160			
CC#CCNc1cccc([C@@H](O)CN[C@H](C)Cc2c[nH]c3c(OS(C)(=O)=O)cccc23)c1	90	18	6.5				
C=CCNc1cccc([C@@H](O)CN[C@H](C)Cc2c[nH]c3c(OS(C)(=O)=O)cccc23)c1	110	2.2	3.2				
C#CCNc1cccc([C@@H](O)CN[C@H](C)Cc2c[nH]c3c(OS(C)(=O)=O)cccc23)c1	102	9.6	10	45			
C[C@H](Cc1c[nH]c2c(OS(C)(=O)=O)cccc12)NC[C@H](O)c1cccc(NCc2ccc3ccccc3c2)c1	107		2.9				
CC/C=C/CNc1cccc([C@@H](O)CN[C@H](C)Cc2c[nH]c3c(OS(C)(=O)=O)cccc23)c1	101	11	9				
C=C(C)CNc1cccc([C@@H](O)CN[C@H](C)Cc2c[nH]c3c(OS(C)(=O)=O)cccc23)c1	114	1.5	17				
C[C@H](Cc1c[nH]c2c(OS(C)(=O)=O)cccc12)NC[C@H](O)c1cccc(NS(=O)(=O)c2ccccc2)c1	90		0.54	13			19
C[C@H](Cc1c[nH]c2c(OS(C)(=O)=O)cccc12)NC[C@H](O)c1cccc(N(C)S(=O)(=O)c2ccccc2)c1	38		52			4.7	
C[C@H](Cc1c[nH]c2c(OS(C)(=O)=O)cccc12)NC[C@H](O)c1cccc(OS(=O)(=O)c2ccccc2)c1	60		32			7	
C[C@H](Cc1c[nH]c2c(OS(C)(=O)=O)cccc12)NC[C@H](O)c1cccc(CS(=O)(=O)c2ccccc2)c1	54		100		0.9		
